Series [1] in a line: Cytotoxicity against human HeLa67 cell after 3 days by XTT assay. The series is classed as cell-based. To be noted: HeLa67 cells. The method in brief:
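HeLa67 cells treated in parallel with the antiviral assay. Viability read by XTT three days after compound addition. Values are means of two or more experiments unless noted otherwise.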
Background: Formazan colour is commonly taken as a measure of viable cells.

Series [2] has as its system Human immunodeficiency virus 1. Put plainly: Antiviral activity against HIV1 infected human HeLa67 cells coexpressing JRFL-LUCENV after 3 days by luciferase reporter assay. The series is classed as functional, organism-based. The note with it: Human immunodeficiency virus 1, HeLa67, 72 h. The method in brief: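 JRFL-Luc ΔEnv pseudotyped virus, titered by serial dilution on HeLa67 cells (CD4+/CCR5+). Fourfold serial dilutions of compound added to infected cells at the time of infection. Luciferase activity read after three days and compared with no-compound controls to derive EC50. Values are means of two or more experiments.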

The structures appear in SMILES notation.

For 58 compounds, CC50 and EC50 results are on record in ChEMBL document CHEMBL1155306, “Inhibitors of HIV-1 attachment. Part 3: A preliminary survey of the effect of structural variation of the benzamide moiety on antiviral activity” (Bioorg Med Chem Lett, 2009).

`O=C(C(=O)N1CCN(C(=O)c2ccc(Cl)cc2)CC1)c1c[nH]c2ccccc12` showed a CC50 at 72 h in series [1] of 92 µM. The compound further displayed a concentration giving a half-maximal response (EC50) in series [2] of 65.8 µM.
The like results for `O=C(C(=O)N1CCN(C(=O)c2cccs2)CC1)c1c[nH]c2cccc(F)c12` were, in that order, above 300 µM and 0.0007 µM.
On to `O=C(C(=O)N1CCN(C(=O)c2ccc(O)cc2)CC1)c1c[nH]c2ccccc12`, for which, in series [1], the 50% cytotoxic concentration (CC50) at 72 h was 136 µM. The compound further came in with an EC50 in series [2] of 2.49 µM.
The like results for `O=C(C(=O)N1CCN(C(=O)C2CCCCC2)CC1)c1c[nH]c2ccccc12` were, in that order, above 300 µM and 3.5 µM.
The like results for `CC(C)(C)c1ccc(C(=O)N2CCN(C(=O)C(=O)c3c[nH]c4ccccc34)CC2)cc1` were, in that order, 31 µM and 9 µM.
The like results for `O=C(C(=O)N1CCN(C(=O)c2ccccn2)CC1)c1c[nH]c2cccc(F)c12` were, in that order, above 300 µM and 0.0045 µM.
On to `O=C(C(=O)N1CCN(C(=O)c2ccc(F)c(F)c2)CC1)c1c[nH]c2ccccc12`, for which the CC50 at 72 h in series [1] is above 300 µM. The compound further displayed a concentration giving a half-maximal response (EC50) in series [2] of 8.3 µM.
The corresponding values for `O=C(C(=O)N1CCN(C(=O)c2cccnc2)CC1)c1c[nH]c2cccc(F)c12` are above 300 µM and 0.154 µM.
In series [1], `COc1cccc(C(=O)N2CCN(C(=O)C(=O)c3c[nH]c4ccccc34)CC2)c1` gave a half-maximal cytotoxic concentration (CC50) at 72 h above 300 µM. In series [2], this compound showed an EC50 above 56 µM.
The like results for `O=C(C(=O)N1CCN(C(=O)c2ccc(Br)cc2)CC1)c1c[nH]c2ccccc12` were, in that order, above 240 µM and 30 µM.
The like results for `O=C(C(=O)N1CCN(C(=O)c2ccccc2Cl)CC1)c1c[nH]c2ccccc12` were, in that order, above 300 µM and 35 µM.
The corresponding values for `N#Cc1ccoc1C(=O)N1CCN(C(=O)C(=O)c2c[nH]c3cccc(F)c23)CC1` are 187 µM and 0.007 µM.
In series [1], `O=C(C(=O)N1CCN(C(=O)Cc2ccccc2)CC1)c1c[nH]c2cccc(F)c12` registered a CC50 at 72 h above 300 µM. This compound also gave a concentration for a half-maximal effect (EC50) in series [2] above 50 µM.
The like results for `CN(C)c1ccc(C(=O)N2CCN(C(=O)C(=O)c3c[nH]c4ccccc34)CC2)cc1` were, in that order, above 300 µM and above 100 µM.
The like results for `O=C(C(=O)N1CCN(C(=O)c2ccncc2)CC1)c1c[nH]c2cccc(F)c12` were, in that order, above 205 µM and 0.0237 µM.
In series [1], `O=C(C(=O)N1CCN(C(=O)c2ccoc2)CC1)c1c[nH]c2cccc(F)c12` showed a CC50 at 72 h above 300 µM. The midpoint of the response in series [2], the EC50, lay at 0.0204 µM.
The corresponding values for `Cc1ccncc1C(=O)N1CCN(C(=O)C(=O)c2c[nH]c3ccccc23)CC1` are above 300 µM and 86.5 µM.
Consider `Cc1ccc(C(=O)N2CCN(C(=O)C(=O)c3c[nH]c4ccccc34)CC2)cc1`, for which the CC50 at 72 h in series [1] is above 99 µM. The same compound gave a concentration for a half-maximal effect (EC50) in series [2] of 8.38 µM.
The like results for `O=C(C(=O)N1CCN(C(=O)c2ccc(F)cc2)CC1)c1c[nH]c2ccccc12` were, in that order, 280 µM and 8.91 µM.
The corresponding values for `CN(C)c1cccc(C(=O)N2CCN(C(=O)C(=O)c3c[nH]c4ccccc34)CC2)c1` are 230 µM and above 0.5 µM.
`O=C(C(=O)N1CCN(C(=O)c2ccccn2)CC1)c1c[nH]c2ccccc12`: in series [1], the CC50 at 72 h is above 300 µM. Besides, in series [2], the EC50 amounted to 1.55 µM.
For `O=C(C(=O)N1CCN(C(=O)c2ccc(F)cc2F)CC1)c1c[nH]c2ccccc12`, the CC50 at 72 h in series [1] is above 300 µM. In series [2], this compound came in with an EC50 of 6 µM.
In series [1], `O=C(C(=O)N1CCN(C(=O)c2ccccc2F)CC1)c1c[nH]c2ccccc12` displayed a CC50 at 72 h of 101 µM. In series [2], this compound yielded an EC50 of 0.391 µM.
Regarding `Cc1nc(C(=O)N2CCN(C(=O)C(=O)c3c[nH]c4cccc(F)c34)CC2)cs1`, the 50% cytotoxic concentration (CC50) at 72 h in series [1] is above 300 µM. Moreover, the midpoint of the response in series [2], the EC50, lay at 0.0228 µM.
Turning to `O=C(C(=O)N1CCN(C(=O)c2cccnc2)CC1)c1c[nH]c2ccccc12`, the CC50 at 72 h in series [1] is above 300 µM. In addition, it took 4.2 µM to reach a half-maximal effect in series [2] (EC50).
The like results for `O=C(C(=O)N1CCN(C(=O)c2cccc(Cl)c2Cl)CC1)c1c[nH]c2ccccc12` were, in that order, 235 µM and 18 µM.
The like results for `O=C(C(=O)N1CCN(C(=O)c2occc2Cl)CC1)c1c[nH]c2cccc(F)c12` were, in that order, 250 µM and 0.0031 µM.
The like results for `O=C(C(=O)N1CCN(C(=O)c2cc[nH]n2)CC1)c1c[nH]c2cccc(F)c12` were, in that order, above 300 µM and 0.0718 µM.
Turning to `O=C(C(=O)N1CCN(C(=O)c2cc(F)c(F)c(F)c2)CC1)c1c[nH]c2ccccc12`, in series [1], the CC50 at 72 h was above 300 µM. The response in series [2] was half-maximal at 55 µM (EC50).
The like results for `O=C(C(=O)N1CCN(C(=O)c2cscn2)CC1)c1c[nH]c2cccc(F)c12` were, in that order, above 250 µM and 0.0087 µM.
In series [1], `O=C(C(=O)N1CCN(C(=O)c2sccc2Br)CC1)c1c[nH]c2cccc(F)c12` came in with a CC50 at 72 h of 69.7 µM. In series [2], this compound gave an EC50 of 0.0032 µM.
The corresponding values for `O=C(C(=O)N1CCN(C(=O)c2ccc(Cl)cc2Cl)CC1)c1c[nH]c2ccccc12` are 111 µM and 37 µM.
The like results for `Cc1ccsc1C(=O)N1CCN(C(=O)C(=O)c2c[nH]c3cccc(F)c23)CC1` were, in that order, 260 µM and 0.0173 µM.
The like results for `O=C(C(=O)N1CCN(C(=O)c2cccc(Br)c2)CC1)c1c[nH]c2ccccc12` were, in that order, 76 µM and 6.7 µM.
In series [1], `O=C(C(=O)N1CCN(C(=O)Cc2ccccc2)CC1)c1c[nH]c2ccccc12` returned a cytotoxic concentration (CC50) at 72 h above 300 µM. In series [2], the EC50 is above 100 µM.
The corresponding values for `O=C(C(=O)N1CCN(C(=O)c2ccccc2O)CC1)c1c[nH]c2ccccc12` are 194 µM and 3.65 µM.
Take `O=C(C(=O)N1CCN(C(=O)c2cccc(Cl)c2)CC1)c1c[nH]c2ccccc12`: in series [1], the 50% cytotoxic concentration (CC50) at 72 h amounted to 117 µM. The EC50 in series [2] was 17.5 µM.
In the case of `O=C(C(=O)N1CCN(C(=O)c2cc(F)c(F)cc2F)CC1)c1c[nH]c2ccccc12`, in series [1], the CC50 at 72 h was above 300 µM. This compound registered an EC50 in series [2] of 36.5 µM.
The like results for `O=C(C(=O)N1CCN(C(=O)c2ccno2)CC1)c1c[nH]c2cccc(F)c12` were, in that order, above 300 µM and 0.156 µM.
The like results for `O=C(C(=O)N1CCN(C(=O)c2cccc(F)c2)CC1)c1c[nH]c2ccccc12` were, in that order, 200 µM and 2.76 µM.
Take `O=C(C(=O)N1CCN(C(=O)c2ccccc2)CC1)c1c[nH]c2cccc(F)c12`: in series [1], the half-maximal cytotoxic concentration (CC50) at 72 h is above 300 µM.
As to `O=C(C(=O)N1CCN(C(=O)c2cccc3ccccc23)CC1)c1c[nH]c2ccccc12`, in series [1], the CC50 at 72 h was above 300 µM. The compound also had an EC50 in series [2] above 100 µM.
As to `O=C(C(=O)N1CCN(C(=O)c2ccccc2Br)CC1)c1c[nH]c2ccccc12`, in series [1], the cytotoxic concentration (CC50) at 72 h was above 300 µM. In series [2], this compound had a concentration giving a half-maximal response (EC50) of 10.5 µM.
The like results for `O=C(C(=O)N1CCN(C(=O)c2c(F)cccc2F)CC1)c1c[nH]c2ccccc12` were, in that order, above 300 µM and 6.7 µM.
The compound `O=C(C(=O)N1CCN(C(=O)c2cc(F)c(F)c(F)c2F)CC1)c1c[nH]c2ccccc12` had a CC50 at 72 h in series [1] above 300 µM. For the same compound, the 50% effective concentration (EC50) in series [2] was above 100 µM.
The like results for `O=C(C(=O)N1CCN(C(=O)c2ccco2)CC1)c1c[nH]c2cccc(F)c12` were, in that order, above 300 µM and 0.0054 µM.
The corresponding values for `O=C(C(=O)N1CCN(C(=O)CC2CCCCC2)CC1)c1c[nH]c2ccccc12` are 158 µM and above 100 µM.
The corresponding values for `O=C(C(=O)N1CCN(C(=O)c2c(F)cc(F)cc2F)CC1)c1c[nH]c2ccccc12` are above 300 µM and above 54 µM.
As to `CCCc1ccc(C(=O)N2CCN(C(=O)C(=O)c3c[nH]c4ccccc34)CC2)cc1`, in series [1], it took 48 µM to reach half-maximal cytotoxicity (CC50 at 72 h). The same compound returned an EC50 in series [2] of 82 µM.
For `O=C(C(=O)N1CCN(C(=O)c2occc2Br)CC1)c1c[nH]c2cccc(F)c12`, the half-maximal cytotoxic concentration (CC50) at 72 h in series [1] came out at 236 µM. In addition, in series [2], the concentration for a half-maximal effect (EC50) was 0.0014 µM.
The corresponding values for `O=C(C(=O)N1CCN(C(=O)c2sccc2Cl)CC1)c1c[nH]c2cccc(F)c12` are 50.5 µM and 0.0119 µM.
In turn, `COc1ccc(C(=O)N2CCN(C(=O)C(=O)c3c[nH]c4ccccc34)CC2)cc1` had a CC50 at 72 h in series [1] of 129 µM. In series [2], this compound had a 50% effective concentration (EC50) of 30.2 µM.
The corresponding values for `CN(C)c1ccccc1C(=O)N1CCN(C(=O)C(=O)c2c[nH]c3ccccc23)CC1` are 89 µM and above 0.5 µM.
The corresponding values for `O=C(C(=O)N1CCN(C(=O)c2cccc(Cl)c2F)CC1)c1c[nH]c2ccccc12` are above 300 µM and 3.5 µM.
In turn, `COc1ccccc1C(=O)N1CCN(C(=O)C(=O)c2c[nH]c3ccccc23)CC1` gave a half-maximal cytotoxic concentration (CC50) at 72 h in series [1] above 300 µM. This compound registered an EC50 in series [2] above 10 µM.
In turn, `O=C(C(=O)N1CCN(C(=O)c2ccc(Cl)c(Cl)c2)CC1)c1c[nH]c2ccccc12` yielded a CC50 at 72 h in series [1] of 123 µM. In series [2], this compound came in with a concentration for a half-maximal effect (EC50) of 14.5 µM.
`O=C(C(=O)N1CCN(C(=O)c2ccsc2)CC1)c1c[nH]c2cccc(F)c12`: the CC50 at 72 h in series [1] was above 300 µM. This compound also returned an EC50 in series [2] of 0.0004 µM.
The corresponding values for `O=C(C(=O)N1CCN(C(=O)c2c[nH]cn2)CC1)c1c[nH]c2cccc(F)c12` are above 300 µM and 1.23 µM.

Usually CC50 stands for the concentration at which the toxic effect on the cells reaches its halfway point. Read a low CC50 as harm at low concentration. The term EC50 denotes the midpoint of the concentration-response curve. The low end stands for greater potency, the high end for weaker potency.
